According to ChEMBL document CHEMBL1155300, “Substituted 3-(4-(1,3,5-triazin-2-yl)-phenyl)-2-aminopropanoic acids as novel tryptophan hydroxylase inhibitors” (Bioorg Med Chem Lett, 2009):
Calls of active or inactive are those of the source. The calls are words filed in the database; no cut-off is given here.

What was measured:
RBL-2H3 = assay: Inhibition of serotonin biosynthesis in rat RBL2H3 cells after 3 days; format: functional, cell-based; settings: RBL-2H3, 72 h
In short: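 Serotonin biosynthesis was measured in rat mastocytoma RBL-2H3 cells. EC50 was taken from inhibition of that biosynthesis.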

[1] = target: T1, Tryptophan 5-hydroxylase 1 (Homo sapiens, UniProt P17752); assay: Inhibition of human recombinant TPH1 by continuous fluorescence assay
T1 sequence (P17752 whole entry): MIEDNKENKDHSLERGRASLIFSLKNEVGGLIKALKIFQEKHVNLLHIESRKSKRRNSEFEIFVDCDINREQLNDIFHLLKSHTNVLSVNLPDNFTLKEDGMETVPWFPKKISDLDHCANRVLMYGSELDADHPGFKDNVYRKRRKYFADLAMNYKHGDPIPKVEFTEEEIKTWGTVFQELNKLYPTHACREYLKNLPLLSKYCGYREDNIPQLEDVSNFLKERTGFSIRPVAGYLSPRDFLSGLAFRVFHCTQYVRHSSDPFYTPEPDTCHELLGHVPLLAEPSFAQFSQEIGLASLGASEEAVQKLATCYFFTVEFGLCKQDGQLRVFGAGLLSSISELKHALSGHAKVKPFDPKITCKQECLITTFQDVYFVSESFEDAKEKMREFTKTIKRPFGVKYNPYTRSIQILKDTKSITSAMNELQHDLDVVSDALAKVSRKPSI
In short: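 Purified recombinant human TPH1 was tested in a continuous fluorescence assay. IC50 was taken from inhibition of enzyme activity.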

Mus musculus [2] = assay: Reduction of serotonin level in mouse duodenum at 100 mg/kg, po bid for 5 days; format: functional; design: scale not given: the % may be the effect or the level left
In short: (§1)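 Mice were dosed at 100 mg/kg twice daily (200 mg/kg/day) for five days, by intraperitoneal injection or oral gavage. 5-HT levels were then measured in blood and intestine (duodenum) and reported as percent decrease.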

[3] = Plasma clearance in C57 albino mouse at 1 mg/kg, iv; format: ADME, organism-based; design: dose 1 mg/kg, route intravenous
In short: (§2)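 Male C57-albino mice were used in two groups. One group received a single 1 mg/kg intravenous injection and the other a 10 mg/kg oral gavage dose. Plasma levels gave clearance and Vss (iv), and Cmax, AUC and oral bioavailability (po).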

[4] = Oral bioavailability in C57 albino mouse at 10 mg/kg; format: ADME, organism-based; settings: in vivo; in short: as §2
Mus musculus [5] = species on record: Mus musculus; assay: Reduction of serotonin level in mouse brain; format: functional, organism-based
Mus musculus [6] = assay: Reduction of serotonin level in mouse duodenum at 100 mg/kg, ip bid for 5 days; format: functional; design: scale not given: the % may be the effect or the level left; settings: route intraperitoneal; in short: as §1
[7] = Cmax in C57 albino mouse at 10 mg/kg, po; format: ADME, organism-based; design: dose 10 mg/kg, route oral; settings: in vivo; in short: as §2
Mus musculus [8] = assay: Reduction of serotonin level in mouse duodenum at 100 mg/kg, ip bid for 8 days; format: functional; design: scale not given: the % may be the effect or the level left; settings: route intraperitoneal
[9] = Volume of distribution at steady state in C57 albino mouse at 1 mg/kg, iv; format: ADME, organism-based; design: dose 1 mg/kg, route intravenous; settings: in vivo, read-out: Vdss; in short: as §2
Mus musculus [10] = assay: Reduction of serotonin level in mouse blood at 100 mg/kg, po bid for 5 days; format: functional; design: scale not given: the % may be the effect or the level left; in short: as §1
Mus musculus [11] = assay: Reduction of serotonin level in mouse blood at 100 mg/kg, ip bid for 5 days; format: functional; design: scale not given: the % may be the effect or the level left; settings: route intraperitoneal; in short: as §1
Mus musculus [12] = assay: AUC in C57 albino mouse at 10 mg/kg, po; format: ADME, organism-based, Plasma; design: dose 10 mg/kg, route oral; settings: in vivo; in short: as §2
Mus musculus [13] = assay: Reduction of serotonin level in mouse blood at 100 mg/kg, ip bid for 8 days; format: functional; design: scale not given: the % may be the effect or the level left; settings: route intraperitoneal

Structure (SMILES) | EC50 (RBL-2H3) [nM] | IC50 [1] [nM] | other results
C[C@H](c1ccc2ccccc2c1)N(C)c1nc(N)nc(-c2ccc(C[C@H](N)C(=O)O)cc2)n1 | 480 | 50 | –
N[C@@H](Cc1ccc(-c2nc(NCc3ccc4ccccc4c3)nc(N3CCOCC3)n2)cc1)C(=O)O | > 40000 | 15600 | –
CNc1nc(N[C@H](C)c2ccc3ccccc3c2)nc(-c2ccc(C[C@H](N)C(=O)O)cc2)n1 | 10200 | 610 | –
C[C@@H](Nc1nc(N)nc(-c2ccc(C[C@H](N)C(=O)O)cc2)n1)c1ccc2ccccc2c1 | 300 | – | Activity (Mus musculus [2]): 38%; clearance [3]: 8.33 mL/min/kg; bioavailability [4]: 5%; Activity (Mus musculus [5]): inactive; Activity (Mus musculus [6]): 37%; Cmax [7]: 500 nM; Activity (Mus musculus [8]): 57%; Vd [9]: 0.5 L/kg; Activity (Mus musculus [10]): 17%; Activity (Mus musculus [11]): 26%; AUC (Mus musculus [12]): 1.6 µM·h; Activity (Mus musculus [13]): 50%
CC(Nc1ncnc(-c2ccc(C[C@H](N)C(=O)O)cc2)n1)c1ccc2ccccc2c1 (stereo not given in full) | 16200 | 190 | –
CC(Nc1nc(N)nc(-c2ccc(C[C@H](N)C(=O)O)cc2)n1)C12CC3CC(CC(C3)C1)C2 (stereo not given in full) | 820 | 19 | –
CC(C)CC(Nc1nc(N)nc(-c2ccc(C[C@H](N)C(=O)O)cc2)n1)c1ccc2ccccc2c1 (stereo not given in full) | > 11000 | 120 | –
CC(C)C(Nc1nc(N)nc(-c2ccc(C[C@H](N)C(=O)O)cc2)n1)c1ccc2ccccc2c1 (stereo not given in full) | 5700 | 250 | –
Nc1nc(OC(c2ccc3ccccc3c2)C(F)(F)F)nc(-c2ccc(C[C@H](N)C(=O)O)cc2)n1 (stereo not given in full) | 9600 | 320 | –
Nc1nc(NCC2CCCCC2)nc(-c2ccc(C[C@H](N)C(=O)O)cc2)n1 | > 11000 | 120 | –
Nc1nc(NC(c2ccc3ccccc3c2)C(F)(F)F)nc(-c2ccc(C[C@H](N)C(=O)O)cc2)n1 (stereo not given in full) | 6300 | 330 | –
C[C@H](Nc1nc(N)nc(-c2ccc(C[C@H](N)C(=O)O)cc2)n1)c1ccc2ccccc2c1 | 2800 | 44 | –

Second part, led by results:

EC50 (RBL-2H3) [nM] | IC50 [1] [nM] | Structure (SMILES) | other results
1400 | 38 | Nc1nc(NCc2cccc(-c3ccccc3)c2)nc(-c2ccc(C[C@H](N)C(=O)O)cc2)n1 | –
2300 | 14 | Cc1ccc(-c2ccc(CNc3nc(N)nc(-c4ccc(C[C@H](N)C(=O)O)cc4)n3)cc2)cc1 | –
4100 | 160 | Nc1nc(NCc2ccc(-c3ccc(C(F)(F)F)cc3)cc2)nc(-c2ccc(C[C@H](N)C(=O)O)cc2)n1 | –
3400 | 150 | Nc1nc(NCc2ccc(Oc3ccccc3)cc2)nc(-c2ccc(C[C@H](N)C(=O)O)cc2)n1 | –
> 11000 | 500 | Nc1nc(NCc2ccccc2)nc(-c2ccc(C[C@H](N)C(=O)O)cc2)n1 | –
2500 | 24 | CC(Nc1nc(N)nc(-c2ccc(C[C@H](N)C(=O)O)cc2)n1)c1ccc(-c2ccccc2)cc1 (stereo not given in full) | –
2100 | – | Nc1nc(NCc2ccc3ccccc3c2)nc(-c2ccc(C[C@H](N)C(=O)O)cc2)n1 | –
> 11000 | 100 | Cc1ccc(CNc2nc(N)nc(-c3ccc(C[C@H](N)C(=O)O)cc3)n2)cc1C | –
1700 | 55 | CC(C)(Nc1nc(N)nc(-c2ccc(C[C@H](N)C(=O)O)cc2)n1)c1ccc2ccccc2c1 | –
36000 | 120 | Nc1nc(NCc2ccc(C(F)(F)F)cc2)nc(-c2ccc(C[C@H](N)C(=O)O)cc2)n1 | –
2200 | 7 | Nc1nc(NCc2ccccc2-c2ccccc2)nc(-c2ccc(C[C@H](N)C(=O)O)cc2)n1 | –
1800 | 60 | Nc1nc(NCc2ccc(-c3ccccc3)cc2)nc(-c2ccc(C[C@H](N)C(=O)O)cc2)n1 | –
2300 | 150 | CCC(Nc1nc(N)nc(-c2ccc(C[C@H](N)C(=O)O)cc2)n1)c1ccc2ccccc2c1 (stereo not given in full) | –
